“And” between values parts separate entries of the source, which are not always exact repeats. Equal values may be shown once.
What was measured:
Trypanosoma cruzi [1] = experiment: Antitrypanosomal activity against Trypanosoma cruzi Sylvio X-10 amastigotes infected in African green monkey Vero cells assessed as eradication of amastigotes after 5 days by Giemsa staining-based assay; type: functional, organism-based; conditions: Sylvio X-10, Vero, 120 h
Procedure, shortened: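 VERO cells in RPMI 1640 with 10% hiFCS were allowed to adhere for 24 h at 37 °C in 5% CO₂, then infected with tissue-derived trypomastigotes at 10:1. Free parasites were washed off after 24 h, and cultures were treated at five compound doses (text gives 72 h / 5 days). Cultures were methanol-fixed and Giemsa-stained, and infected cells were counted among 300. Quadruplicates were run in three independent experiments. IC50/IC90 were obtained by sigmoidal regression.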

Salmonella typhimurium [2] = experiment: Mutagenic activity in Salmonella typhimurium TA98 at 0.05 to 4 ug/plate by Ames test in presence of mouse liver S9 fraction; type: toxicity, organism-based; conditions: salmonella enterica subsp. enterica serovar typhimurium
Procedure, shortened: (§1)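 Ames plate-incorporation assay with S. typhimurium TA98 in Vogel-Bonner E minimal glucose agar. Toxicity toward the bacteria was checked first. DMSO solutions were run in triplicate at five consecutive third-dilutions, starting at the highest non-toxic dose. Positive controls were 4-nitro-o-phenylenediamine (20.0 μg/plate) and 2-aminofluorene (10.0 μg/plate); DMSO was the negative control. Revertants were counted manually. A compound was called mutagenic when revertants were at least twice the negative control at two or more consecutive doses.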

[3] = Selectivity index, ratio of IC50 for African green monkey Vero cells to IC50 for Trypanosoma cruzi Sylvio X-10 amastigotes; type: toxicity, cell-based; conditions: read-out: Ratio IC50
Procedure, shortened: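 VERO cytotoxicity: cells exposed 48 h at 37 °C, 5% CO2 to serial dilutions from a maximum of 2000 μM (DMSO stocks; DMSO <0.1% control); growth inhibition read by MTT at 570 nm. Amastigote IC50: Sylvio X-10-infected VERO cells, five doses, infected cells counted among 300 (Giemsa), quadruplicate, three experiments, sigmoidal fit. SI = IC50 VERO / IC50 amastigote.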

Salmonella typhimurium [4] = experiment: Mutagenic activity in Salmonella typhimurium TA98 at 0.05 to 4 ug/plate by Ames test; type: toxicity, organism-based; conditions: salmonella enterica subsp. enterica serovar typhimurium; procedure, shortened: as §1
Trypanosoma cruzi [5] = experiment: Antitrypanosomal activity against Trypanosoma cruzi Sylvio X-10 amastigotes infected in African green monkey Vero cells assessed as eradication of amastigotes after 72 hrs by Giemsa staining-based assay; conditions: Sylvio X-10, Vero
Trypanosoma cruzi [6] = experiment: Antitrypanosomal activity against Trypanosoma cruzi Tulahuen 2 epimastigotes assessed as growth inhibition after 5 days; type: functional, organism-based; conditions: Trypanosoma cruzi, Tulahuen 2, 120 h
Procedure, shortened: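 Epimastigotes were grown axenically at 28 °C in BHI-tryptose with 5% FBS and seeded from a 5–7 day culture at 1 × 10⁶ cells/mL. Drug from a DMSO stock was added (final DMSO ≤0.4%; the control contained 0.4% DMSO). Duplicates were run. A600 was read at day 5, and % inhibition was calculated relative to day-0 and control readings. IC50 = concentration that halves the absorbance ratio.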

Salmonella typhimurium [7] = experiment: Mutagenic activity in Salmonella typhimurium TA1537 at 0.03 to 0.2 ug/plate by Ames test in presence of mouse liver S9 fraction; type: toxicity, organism-based; conditions: salmonella enterica subsp. enterica serovar typhimurium, in the assay text read “0.003 to 0.2 ug/plate” for “0.03 to 0.2 ug/plate”
Procedure, shortened: (§2)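 Plate-incorporation Ames test on minimal glucose agar with 500 μL Aroclor-treated mouse liver S9 added. DMSO solutions were tested at five consecutive 3-fold dilutions from the highest non-toxic dose, in triplicate, with a DMSO negative control. Revertants were counted manually; a compound was scored mutagenic when revertants were at least twice the negative control for two or more consecutive doses.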

[8] = Stability of the compound in aqueous solution assessed as compound remaining at 1 mM at pH 1 after 1 hr by TLC analysis; type: physicochemical; conditions: read-out: Stability
Procedure, shortened: (§3)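 DMSO stocks diluted to final 1 mM in KCl·HCl pH 1.0, citrate pH 6.0, Tris·HCl pH 7.4 or borax·HCl pH 9.0 buffer. Incubated 1 h at 37 °C, then ethyl acetate extracts checked by TLC for decomposition products.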

Salmonella typhimurium [9] = experiment: Mutagenic activity in Salmonella typhimurium TA100 at 3.09 to 250 ug/plate by Ames test; type: toxicity, organism-based; conditions: salmonella enterica subsp. enterica serovar typhimurium
Procedure, shortened: (§4)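 Direct plate incubation on minimal glucose agar (Vogel-Bonner E). Compound toxicity to the bacteria was checked first. DMSO solutions were tested at five consecutive 3-fold dilutions, starting from the highest non-toxic dose, in triplicate, without metabolic activation. DMSO served as negative control. Revertants were counted manually; mutagenic = revertants at least double the negative control at two or more consecutive doses.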

Salmonella typhimurium [10] = experiment: Mutagenic activity in Salmonella typhimurium TA1537 at 0.03 to 0.2 ug/plate by Ames test; type: toxicity, organism-based; conditions: salmonella enterica subsp. enterica serovar typhimurium; procedure, shortened: as §4
[11] = Stability of the compound in aqueous solution assessed as compound remaining at 1 mM at pH 6 after 1 hr by TLC analysis; type: physicochemical; conditions: aqueous solution, pH 6; read-out: Stability; procedure, shortened: as §3
Salmonella typhimurium [12] = experiment: Mutagenic activity in Salmonella typhimurium TA102 at […] ug/plate by Ames test in presence of mouse liver S9 fraction; type: toxicity, organism-based; conditions: salmonella enterica subsp. enterica serovar typhimurium; procedure, shortened: as §2
[13] = Stability of the compound in aqueous solution assessed as compound remaining at 1 mM at pH 9 after 1 hr by TLC analysis; type: physicochemical; conditions: aqueous solution, pH 9; read-out: Stability; procedure, shortened: as §3
Salmonella typhimurium [14] = experiment: Mutagenic activity in Salmonella typhimurium TA98 at 6 to 500 ug/plate by Ames test; type: toxicity, organism-based; conditions: salmonella enterica subsp. enterica serovar typhimurium; procedure, shortened: as §1
Salmonella typhimurium [15] = experiment: Mutagenic activity in Salmonella typhimurium TA98 at 6 to 500 ug/plate by Ames test in presence of mouse liver S9 fraction; type: toxicity, organism-based; conditions: salmonella enterica subsp. enterica serovar typhimurium; procedure, shortened: as §1
[16] = Stability of the compound in aqueous solution assessed as compound remaining at 1 mM at pH 7.4 after 1 hr by TLC analysis; type: physicochemical; conditions: aqueous solution, pH 7.4; read-out: Stability; procedure, shortened: as §3
Salmonella typhimurium [17] = experiment: Mutagenic activity in Salmonella typhimurium TA100 at 3.09 to 250 ug/plate by Ames test in presence of mouse liver S9 fraction; type: toxicity, organism-based; conditions: salmonella enterica subsp. enterica serovar typhimurium; procedure, shortened: as §2
Salmonella typhimurium [18] = experiment: Mutagenic activity in Salmonella typhimurium TA102 at […] ug/plate by Ames test; type: toxicity, organism-based; conditions: salmonella enterica subsp. enterica serovar typhimurium; procedure, shortened: as §4
Salmonella typhimurium [19] = experiment: Mutagenic activity in Salmonella typhimurium TA1535 at […] ug/plate by Ames test; type: toxicity, organism-based; conditions: salmonella enterica subsp. enterica serovar typhimurium; procedure, shortened: as §4
Salmonella typhimurium [20] = experiment: Mutagenic activity in Salmonella typhimurium TA1535 at […] ug/plate by Ames test in presence of mouse liver S9 fraction; type: toxicity, organism-based; conditions: salmonella enterica subsp. enterica serovar typhimurium; procedure, shortened: as §2
Salmonella typhimurium [21] = experiment: Mutagenic activity in Salmonella typhimurium TA98 at 0.005 to 0.4 ug/plate by Ames test; type: toxicity, organism-based; conditions: salmonella enterica subsp. enterica serovar typhimurium; procedure, shortened: as §4
Salmonella typhimurium [22] = experiment: Mutagenic activity in Salmonella typhimurium TA98 at 0.005 to 0.4 ug/plate by Ames test in presence of mouse liver S9 fraction; type: toxicity, organism-based; conditions: salmonella enterica subsp. enterica serovar typhimurium; procedure, shortened: as §2
[23] = Selectivity index, ratio of IC50 for mouse J774.1 cells to IC50 for Trypanosoma cruzi Sylvio X-10 amastigotes; type: toxicity; conditions: read-out: Ratio IC50
Procedure, shortened: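 J774.1 macrophages grown in DMEM with 10% heat-inactivated FCS and allowed to attach 48 h, then exposed 48 h at 37 °C to 12.5–400.0 μM. Triplicates. MTT 0.1 mg/mL for 3 h, read at 560 nm; IC50 by linear regression against the solvent control. SI = IC50 J774.1 / parasite IC50 (Sylvio X-10 amastigotes or Tulahuen 2 epimastigotes, the latter measured by A600 growth inhibition at day 5).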

[24] = Selectivity index, ratio of IC50 for human RBC to IC50 for Trypanosoma cruzi Sylvio X-10 amastigotes
Procedure, shortened: (§5)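 Hemolysis: washed human erythrocytes (2% w/v in PBS) incubated 24 h at 37 °C with compound at final 50, 100 and 200 μM. Ten replicates per concentration. Hemoglobin release read at 405 nm against water lysis as 100%; amphotericin B 1.5 μM was the positive control. SI = IC50 red cells / parasite IC50 (Sylvio X-10 amastigotes or Tulahuen 2 epimastigotes).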

Trypanosoma cruzi [25] = experiment: Antitrypanosomal activity against Trypanosoma cruzi Sylvio X-10 amastigotes infected in African green monkey Vero cells assessed as eradication of amastigotes after 72 hrs by Giemsa staining-based assay; conditions: vero
Salmonella typhimurium [26] = experiment: Mutagenic activity in Salmonella typhimurium TA98 at 5 to 400 ug/plate by Ames test; type: toxicity, organism-based; conditions: salmonella enterica subsp. enterica serovar typhimurium; procedure, shortened: as §1
Salmonella typhimurium [27] = experiment: Mutagenic activity in Salmonella typhimurium TA98 at 3 to 250 ug/plate by Ames test in presence of mouse liver S9 fraction; type: toxicity, organism-based; conditions: salmonella enterica subsp. enterica serovar typhimurium; procedure, shortened: as §1
Salmonella typhimurium [28] = experiment: Mutagenic activity in Salmonella typhimurium TA98 at 0.02 to 2 ug/plate by Ames test; type: toxicity, organism-based; conditions: salmonella enterica subsp. enterica serovar typhimurium; procedure, shortened: as §4
Salmonella typhimurium [29] = experiment: Mutagenic activity in Salmonella typhimurium TA98 at 0.02 to 2 ug/plate by Ames test in presence of mouse liver S9 fraction; type: toxicity, organism-based; conditions: salmonella enterica subsp. enterica serovar typhimurium; procedure, shortened: as §2
[30] = Cytotoxicity against African green monkey Vero cells assessed as growth inhibition at 25 uM after 48 hrs by MTT assay relative to control; type: cell-based; conditions: chlorocebus sabaeus, read-out: GI
Procedure, shortened: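 VERO cells were exposed to serial dilutions in fresh medium of compounds dissolved in DMSO, for 48 h at 37 °C in 5% CO₂. A DMSO (<0.1%) negative control was included. Growth inhibition was read by MTT at 570 nm; nifurtimox was the positive control.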

[31] = Selectivity index, ratio of IC50 for human RBC to IC50 for Trypanosoma cruzi Tulahuen 2 epimastigotes; procedure, shortened: as §5

C=CCNc1nnc(-c2ccc([N+](=O)[O-])s2)s1
IC50 (Trypanosoma cruzi [1]): 5 µM
Activity (Salmonella typhimurium [2]): Non-toxic
selectivity ratio [3]: 50
Activity (Salmonella typhimurium [4]): Non-toxic
IC90 (Trypanosoma cruzi [5]): 15.9 µM
IC50 (Trypanosoma cruzi [6]): 12 µM

C=CCn1c(C)cs/c1=N/N=C/C=C/c1ccco1
Activity (Salmonella typhimurium [7]): Non-toxic
remaining at 1 h, 1000 µM [8]: 90%
Activity (Salmonella typhimurium [9]): Non-toxic
Activity (Salmonella typhimurium [10]): Non-toxic
remaining at 1 h, 1000 µM [11]: > 95%
IC50 (Trypanosoma cruzi [1]): 6.3 µM
Activity (Salmonella typhimurium [12]): Non-toxic
remaining at 1 h, 1000 µM [13]: > 95%
Activity (Salmonella typhimurium [14]): Non-toxic
Activity (Salmonella typhimurium [15]): Non-toxic
remaining at 1 h, 1000 µM [16]: > 95%
Activity (Salmonella typhimurium [17]): Non-toxic
Activity (Salmonella typhimurium [18]): Non-toxic
Activity (Salmonella typhimurium [19]): Non-toxic
Activity (Salmonella typhimurium [20]): Non-toxic
IC90 (Trypanosoma cruzi [5]): 51 µM
IC50 (Trypanosoma cruzi [6]): > 25 µM

C=CCn1c(C)csc1=N/N=C/c1ccc([N+](=O)[O-])s1
Activity (Salmonella typhimurium [21]): Non-toxic
IC50 (Trypanosoma cruzi [1]): 2.55 µM
Activity (Salmonella typhimurium [22]): Non-toxic
IC50 (Trypanosoma cruzi [6]): 20 µM

CC1CS(=O)(=O)CCN1/N=C/c1ccc([N+](=O)[O-])o1 (stereo unspecified) [NIFURTIMOX]
selectivity ratio [23]: 200
Ratio IC50 [24]: 150
IC50 (Trypanosoma cruzi [25]): 0.45 µM and 2.4 µM
selectivity ratio [3]: 200
IC50 (Trypanosoma cruzi [6]): 8 µM

C=CCN1C(=O)CS\C1=N/N=C/C=C/c1cccs1
Activity (Salmonella typhimurium [26]): Toxic
Activity (Salmonella typhimurium [27]): Toxic
IC50 (Trypanosoma cruzi [6]): 20 µM

C=CCN1C(=O)CS\C1=N/N=C/C=C/c1ccc([N+](=O)[O-])s1
Ratio IC50 [24]: 28
Activity (Salmonella typhimurium [28]): Toxic
IC50 (Trypanosoma cruzi [1]): 2.8 µM
Activity (Salmonella typhimurium [29]): Non-toxic
selectivity ratio [3]: 80
IC50 (Trypanosoma cruzi [6]): 1.3 µM

CC(=O)N(C1=NN(C(C)=O)C(c2ccc([N+](=O)[O-])s2)S1)c1ccccc1 (stereo unspecified)
Activity (Salmonella typhimurium [21]): Toxic
inhibition at 48 h, 25 µM [30]: > 50%
Ratio IC50 [31]: 3
Activity (Salmonella typhimurium [22]): Non-toxic
IC50 (Trypanosoma cruzi [6]): 2.9 µM
